Bioassay records from PubChem BioAssay.
Rows were chosen to be rich in hits. Some 3.1% of all compounds tested hit in one or more screens of this group.
IMP-1 inh-1 = IMP-1 metallo-beta-lactamase inhibitors, primary screen, biochemical, epi-absorbance readout, Pseudomonas aeruginosa enzyme; metallo-beta-lactamase IMP-1 (Pseudomonas aeruginosa); purified IMP-1, nitrocefin hydrolysis, epi-absorbance fluorescence; inhibition, % at 5.6 µM; hit rate 0.45% among 290,000; AID 1556, 2009;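 active means inhibition above the mean plus 3 SD of all compounds in the same screening run, cut at about 4.5% in these data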;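 further: 0% = IMP-1 with DMSO and 100% = DMSO wells lacking enzyme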
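Assay system: purified recombinant IMP-1 beta-lactamase. Input: IMP-1 0.2 nM before substrate addition. Buffer or medium: Zinc- and detergent-supplemented HEPES buffer, pH 7.1. Schedule: 25 °C, 15 min preincubation, 25 min reaction. Signal: Epi-absorbance fluorescence, 480 nm excitation, 530 nm emission. Evaluation: percent inhibition from optical density relative to buffer-blank wells.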
PHOSPHO1 inh = PubChem AID 1565; Phosphoethanolamine/phosphocholine phosphatase (Homo sapiens), Q8TCT1; recombinant PHOSPHO1, absorbance phosphatase assay; inhibition, % at 13.3 µM; hit rate 1.1% among 290,000; in the data active means inhibition above about 60%
Target sequence (Q8TCT1 whole entry, looked up): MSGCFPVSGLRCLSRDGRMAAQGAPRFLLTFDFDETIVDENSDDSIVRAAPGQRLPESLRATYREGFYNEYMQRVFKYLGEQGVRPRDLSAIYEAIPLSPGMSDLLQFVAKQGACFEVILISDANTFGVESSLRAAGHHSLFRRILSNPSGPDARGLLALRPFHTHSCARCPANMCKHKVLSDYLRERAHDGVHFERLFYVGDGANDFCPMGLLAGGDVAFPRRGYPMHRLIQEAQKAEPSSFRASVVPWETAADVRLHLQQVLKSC
NS3 helicase inh = inhibitors of HCV NS3 helicase, primary screen, biochemical, Cy5 molecular beacon fluorescence. AID 1800, 2009. inhibition, % at 10.9 µM. NS3 helicase DNA unwinding. hit rate 0.56% among 290,000. Hepatitis C virus NS3 helicase;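 active means inhibition above the mean of all tested compounds plus 3 SD, set per campaign, cut at about 35% in these data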;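 further: 0% = DMSO wells and 100% = thioflavine S control wells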
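Material: hepatitis C virus NS3 helicase domain fragment enzyme; measured by: Cy5 fluorescence, 0 and 60 min reads; control set: DMSO and thioflavine S; incubation: 60 min unwinding reaction at 25 °C after ATP addition; read-out basis: % inhibition from 60/0 min fluorescence ratio, DMSO 0%, thioflavine S 100%; repeats: singlicate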
VIM-2 inh = VIM-2 metallo-beta-lactamase inhibitors, primary screen, biochemical, epi-absorbance readout, Pseudomonas aeruginosa enzyme; purified VIM-2, nitrocefin hydrolysis, epi-absorbance fluorescence; inhibition, % at 5.6 µM; hit rate 0.89% among 290,000; AID 1527, 2009;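 active means inhibition above the mean of all tested compounds plus 3 SD, cutoff set per screening run, cut at about 7.5% in these data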;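 further: red hydrolysis product quenches plate fluorescence so inhibitors raise well fluorescence; 0% = enzyme with DMSO and 100% = DMSO without enzyme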
SUMO HTRF inh = inhibitors of in vitro SUMOylation cascade, primary screen, biochemical, HTRF, uHTS; HTRF SUMOylation assay, SAE1/SAE2 + UBC9; inhibition, % at 35 µM; hit rate 0.36% among 290,000; in the data active means inhibition above about 50%, passing the limit was not always enough
core dimer inh = inhibitors of HCV core protein dimerization, primary screen, biochemical, TR-FRET, high-throughput; hit rate 0.33% among 300,000; inhibition, % at 5 µM; TR-FRET GST/Flag-core106 dimerization, 1536-well;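 active means inhibition above the mean of all tested compounds plus 3 SD, set per screening campaign, cut at about 45% in these data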
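assay system = GST-tagged and Flag-tagged HCV core protein residues 1-106 | controls = unlabelled core106 and no-GST-core106 wells | incubation = compound-protein-antibody incubation 4 h at 22.5 °C | probe or stimulus = Eu donor and XL665 acceptor anti-tag antibodies | read-out = % inhibition based on acceptor/donor emission ratio | signal = TR-FRET 671 and 617 nm emission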
IMP-1 inh-2 = IMP-1 metallo-beta-lactamase inhibitors, confirmation, selectivity assay for selective VIM-2 inhibitor project, biochemical, epi-absorbance readout, triplicate; shares compounds with VIM-2 inh; purified IMP-1, nitrocefin hydrolysis, epi-absorbance fluorescence; inhibition, % at 5.6 µM; 1,300 tested, under 10 active; AID 1856, 2009; call rule not given here;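 further: 0% = enzyme with vehicle and 100% = vehicle without enzyme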
VIM-2 FRET ctr = VIM-2 inhibitors in FRET format, confirmation, artefact control for selective VIM-2 inhibitor project, biochemical, epi-absorbance artifact exclusion; shares compounds with VIM-2 inh; purified VIM-2, CCF2 FRET substrate hydrolysis; inhibition, % at 5.6 µM; hit rate 23% among 1,300; AID 1857, 2009;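 active means inhibition above the mean of all tested compounds plus 3 SD, cut at about 19% in these data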;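 further: 0% = VIM-2 plus DMSO and 100% = no enzyme wells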
TEM-1 inh = TEM-1 serine beta-lactamase inhibitors, counter-screen for VIM-2 inhibitor project, biochemical, epi-absorbance, HTS | shares compounds with VIM-2 inh | Purified TEM-1, nitrocefin hydrolysis, epi-absorbance fluorescence | inhibition, % at 5.6 µM | hit rate 3% among 1,300 | AID 1866, 2009;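 active means inhibition above that campaign's mean inhibition plus 3 SD, cut at about 0.46% in these data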;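 further: 0% = TEM-1 with DMSO and 100% = TEM-1 with 100 µM potassium clavulanate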
Target sequence (P62593 whole entry, looked up): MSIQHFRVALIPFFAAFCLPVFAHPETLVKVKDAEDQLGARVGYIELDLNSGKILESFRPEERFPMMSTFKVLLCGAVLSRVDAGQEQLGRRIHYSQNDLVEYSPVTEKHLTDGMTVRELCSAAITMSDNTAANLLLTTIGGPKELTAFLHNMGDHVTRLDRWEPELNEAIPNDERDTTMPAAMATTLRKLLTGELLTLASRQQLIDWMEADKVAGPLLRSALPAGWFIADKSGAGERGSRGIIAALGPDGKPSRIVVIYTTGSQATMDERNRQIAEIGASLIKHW
VIM-2 inh conf = VIM-2 metallo-beta-lactamase inhibitors, confirmation, biochemical, epi-absorbance, hits shared with IMP-1 screen; hit rate 96% among 1,300; shares compounds with VIM-2 inh; inhibition, % at 5.6 µM; AID 2187, 2009; purified VIM-2, nitrocefin hydrolysis;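 active means inhibition of the VIM-2 beta-lactamase enzyme above about 11% from the earlier first-round screen, limit read from the data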;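 further: 0% = VIM-2 with DMSO and 100% = buffer wells without enzyme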
Numbers without * were called inactive; . = no result given.

SMILES	IMP-1 inh-1	PHOSPHO1 inh	NS3 helicase inh	VIM-2 inh	SUMO HTRF inh	core dimer inh	IMP-1 inh-2	VIM-2 FRET ctr	TEM-1 inh	VIM-2 inh conf
COc1cc(C=C2C(=O)NC(=O)NC2=O)ccc1OS(=O)(=O)c1ccccc1[N+](=O)[O-]	-1	30	7	0	26	18	.	.	.	.
O=C(O)c1sc2cc(Cl)ccc2c1Cl	-2	8	12	-2	10	3	.	.	.	.
CCOC(=O)c1c(C)n(CCN2CCN(C)CC2)c2ccc(OC)cc12	-1	7	7	61*	4	-1	0	2	0	80*
Cc1cc(OCC(=O)N[C@@H](Cc2ccccc2)C(=O)O)c2c3c(c(=O)oc2c1)CCC3	-3	34	15	2	28	0	.	.	.	.
O=C1C(=O)c2ccccc2-c2ccccc21	1	100*	15	17*	100*	44	-5	-5	-4	18*
COc1ccc(Cl)cc1N=Cc1c(O)n(C)c(=O)n(C)c1=O	-1	.	-6	13*	11	-1	-2	-2	-5	21*
CC(O)(CS(=O)(=O)c1ccccc1)C(=O)Nc1cccc(C(F)(F)F)c1 (configuration not stated)	-1	-9	4	-2	-8	-1	.	.	.	.
O=C(Cc1ccccc1)Oc1cccc(-n2cnnn2)c1	-3	37	-12	-1	8	2	.	.	.	.
CN1CCN(c2ccc(NC(=O)Oc3ccccc3)cc2)CC1	-5	19	0	29*	10	-9	-5	-4	-6	24*
Cc1cc(OCC(=O)NC(Cc2ccc(Cl)cc2)C(=O)O)c2c3c(c(=O)oc2c1)CCC3 (configuration not stated)	-1	-13	-7	19*	14	2	-4	33*	-7	19*
COC(=O)C(O)(c1ccc(NC(=O)Oc2ccccc2)cc1)C(F)(F)F (configuration not stated)	-3	20	8	-3	-5	-2	.	.	.	.
CC(=NCCCn1ccnc1)c1c(O)n(-c2ccccc2)c(=O)[nH]c1=O	-4	3	-28	-2	13	-6	.	.	.	.
Cc1cc(OCC(=O)N[C@H](C(=O)O)c2ccccc2)c2c3c(c(=O)oc2c1)CCC3	-2	-2	22	17*	25	2	-3	26*	-7	21*
C=CCn1c(O)c(C(C)=NCCCn2ccnc2)c(=O)[nH]c1=O	-2	46	6	58*	19	0	-3	-2	-6	78*
Cn1cccc1/C=C1\C(=O)NC(=O)N(Cc2ccco2)C1=O	-1	6	24	-2	33	.	.	.	.	.
CCOC(=O)C1=C(N)OC2=C(C(=O)CCC2)C12C(=O)N(C)c1ccccc12 (configuration not stated)	-2	28	-17	-2	26	1	.	.	.	.
Cc1cc(OCC(=O)NCc2ccncc2)c2c3c(c(=O)oc2c1)CCCC3	-2	22	-4	40*	25	-2	-3	2	-12	52*
